Key:
Kif15-N700 [1] = target: T1, Kif15-N700 (Homo sapiens, UniProt Q9NS87); assay: MT gliding assay with Kif15-N700; assay type: biochemical; conditions: for Kif15 MT gliding inhibition (SAR, in words): 750 nM; for effect on Kif15-driven MT gliding at a single concentration: GW108X 10 μM for 1 minute, Kif15-IN-1 1.72 μM; for reversibility of Kif15 inhibition in MT gliding assay: wash out experiment
T1 sequence (Q9NS87 1-700 limits assumed): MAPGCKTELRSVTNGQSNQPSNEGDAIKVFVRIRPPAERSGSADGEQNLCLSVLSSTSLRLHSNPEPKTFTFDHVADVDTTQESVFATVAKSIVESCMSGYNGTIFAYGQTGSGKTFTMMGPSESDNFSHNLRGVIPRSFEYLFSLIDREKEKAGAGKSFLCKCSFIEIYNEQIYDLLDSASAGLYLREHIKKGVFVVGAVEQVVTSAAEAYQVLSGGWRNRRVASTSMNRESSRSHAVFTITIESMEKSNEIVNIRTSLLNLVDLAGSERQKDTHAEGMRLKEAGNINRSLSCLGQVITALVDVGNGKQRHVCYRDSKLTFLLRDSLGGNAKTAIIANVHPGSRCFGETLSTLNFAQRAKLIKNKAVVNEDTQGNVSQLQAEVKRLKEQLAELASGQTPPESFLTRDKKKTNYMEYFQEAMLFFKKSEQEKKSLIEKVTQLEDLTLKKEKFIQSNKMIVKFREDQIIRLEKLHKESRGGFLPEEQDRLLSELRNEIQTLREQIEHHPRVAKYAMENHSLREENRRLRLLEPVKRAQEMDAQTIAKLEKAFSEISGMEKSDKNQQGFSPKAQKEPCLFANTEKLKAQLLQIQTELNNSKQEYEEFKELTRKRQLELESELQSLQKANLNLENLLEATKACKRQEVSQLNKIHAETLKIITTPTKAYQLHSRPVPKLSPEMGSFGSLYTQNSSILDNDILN
How it was run: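 Motility assay in which Kif15-N700 glides fluorescent MTs, scored by gliding velocity. The SAR screen used 750 nM test compound in triplicate (some in duplicate), with n ≥ 30 measurements per replicate. Concentration-response series ran 10 to 0.2 μM (12 concentrations) or 30 to 0.1 μM (5 concentrations). For reversibility, gliding was started in DMSO, then 10 μM compound was added for 1 minute, followed by a double wash-out.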

Kif15-N700 [2] = target: T1, Kif15-N700; assay: MT-stimulated ATPase activity of Kif15-N700 at varying ATP or MT concentrations; assay type: biochemical; conditions: for mode of inhibition with respect to ATP: Lineweaver-Burk analysis
KIRC-1 cells = assay: Spindle monopolarity in K5I-resistant KIRC-1 cells; assay type: cell-based
TP53−/− RPE-1 cells = assay: Spindle morphology; assay type: cell-based; conditions: 25 μM
How it was run: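 TP53−/− RPE-1 cells were exposed to 25 μM test compound or DMSO for 24 h and stained for tubulin, Kif15 and DNA. Pre-anaphase microtubule arrays were scored for bipolarity, in triplicate with at least 100 cells per replicate; spindle lengths were compared with DMSO-treated cells.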

Kif15 = target: T2, Kif15 (Homo sapiens, UniProt Q9NS87); assay: Kif15 localization and protein level in RPE-1 cells; assay type: cell-based; conditions: 25 μM
T2 sequence (Q9NS87 1-1388): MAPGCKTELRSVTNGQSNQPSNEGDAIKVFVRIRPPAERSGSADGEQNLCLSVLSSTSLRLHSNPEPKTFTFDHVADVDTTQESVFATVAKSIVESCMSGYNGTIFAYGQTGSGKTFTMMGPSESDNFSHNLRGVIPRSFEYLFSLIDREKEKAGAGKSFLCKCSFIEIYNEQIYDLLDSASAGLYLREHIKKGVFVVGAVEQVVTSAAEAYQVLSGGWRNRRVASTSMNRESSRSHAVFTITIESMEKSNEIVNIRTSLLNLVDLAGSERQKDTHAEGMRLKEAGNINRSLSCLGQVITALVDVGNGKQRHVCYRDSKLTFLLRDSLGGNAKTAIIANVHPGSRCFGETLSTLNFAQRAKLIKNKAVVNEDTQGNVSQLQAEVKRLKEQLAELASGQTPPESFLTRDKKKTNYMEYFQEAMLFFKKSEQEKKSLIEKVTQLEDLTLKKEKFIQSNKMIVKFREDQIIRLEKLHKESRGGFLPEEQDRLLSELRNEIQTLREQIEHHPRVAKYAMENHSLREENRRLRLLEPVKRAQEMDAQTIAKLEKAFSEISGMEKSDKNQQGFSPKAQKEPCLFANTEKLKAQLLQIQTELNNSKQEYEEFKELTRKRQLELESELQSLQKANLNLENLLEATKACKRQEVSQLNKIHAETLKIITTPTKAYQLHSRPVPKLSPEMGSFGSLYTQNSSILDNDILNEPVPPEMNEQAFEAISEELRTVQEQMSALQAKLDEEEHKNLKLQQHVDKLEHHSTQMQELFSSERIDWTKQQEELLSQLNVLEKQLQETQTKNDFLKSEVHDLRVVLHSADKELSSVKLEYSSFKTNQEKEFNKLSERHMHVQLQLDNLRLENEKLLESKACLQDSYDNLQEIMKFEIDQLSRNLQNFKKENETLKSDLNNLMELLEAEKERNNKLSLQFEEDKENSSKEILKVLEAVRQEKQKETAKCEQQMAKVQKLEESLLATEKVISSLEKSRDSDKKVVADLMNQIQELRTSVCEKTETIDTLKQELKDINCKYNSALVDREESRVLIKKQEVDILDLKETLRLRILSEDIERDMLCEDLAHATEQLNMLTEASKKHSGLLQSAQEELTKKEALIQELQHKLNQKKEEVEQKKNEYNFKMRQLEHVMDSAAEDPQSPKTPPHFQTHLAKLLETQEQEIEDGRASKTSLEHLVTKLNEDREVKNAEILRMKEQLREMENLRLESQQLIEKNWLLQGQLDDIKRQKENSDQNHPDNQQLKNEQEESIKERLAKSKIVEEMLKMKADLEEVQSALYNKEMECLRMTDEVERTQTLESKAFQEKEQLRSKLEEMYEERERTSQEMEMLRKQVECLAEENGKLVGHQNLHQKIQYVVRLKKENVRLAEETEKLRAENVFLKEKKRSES
How it was run: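 TP53−/− RPE-1 cells were exposed to the test compound at 25 μM or to DMSO for 24 h, then immunostained for Kif15, tubulin and DNA. Imaging used max-intensity z-projections or single optical sections. Spindle-bound Kif15 was quantified on metaphase MTs as the ratio of Kif15 to tubulin fluorescence intensity. 25–30 cells were analysed, pooled from triplicate experiments.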

RPE-1 cells = conditions: cited from earlier work
[3] = ATP varied, high MT concentration

O=C1Nc2ccc(C(=O)c3ccco3)cc2/C1=C/c1cc(I)c(O)c(I)c1 [Compound 5]
Kif15 MT gliding inhibition (SAR, in words) (Kif15-N700 [1]): not as well tolerated

O=C1Nc2ccc(C(=O)c3ccco3)cc2/C1=C/c1cc(F)c(O)c(Br)c1 [Compound 6]
Kif15 MT gliding inhibition (SAR, in words) (Kif15-N700 [1]): intermediary inhibition

O=C1Nc2ccc(C(=O)c3ccco3)cc2/C1=C/c1cc(Cl)c(O)c(Br)c1 [Compound 7]
Kif15 MT gliding inhibition (SAR, in words) (Kif15-N700 [1]): intermediary inhibition

O=C1Nc2ccc(C(=O)c3ccco3)cc2/C1=C/c1cc(Br)cc(Br)c1 [Compound 8]
Kif15 MT gliding inhibition (SAR, in words) (Kif15-N700 [1]): abolished activity

Cc1cc(/C=C2\C(=O)Nc3ccc(C(=O)c4ccco4)cc32)cc(C)c1O [Compound 9]
Kif15 MT gliding inhibition (SAR, in words) (Kif15-N700 [1]): reduced in activity

COc1c(Br)cc(/C=C2\C(=O)Nc3ccc(C(=O)c4ccco4)cc32)cc1Br [Compound 10]
Kif15 MT gliding inhibition (SAR, in words) (Kif15-N700 [1]): abolished activity

O=C1Nc2ccc(C(=O)c3ccco3)cc2/C1=C/c1cc(Cl)c(O)c(Cl)c1 [GW108X]
effect on Kif15-driven MT gliding at a single concentration (Kif15-N700 [1]): eliminate MT gliding | reversibility of Kif15 inhibition in MT gliding assay (Kif15-N700 [1]): reversible | change in KM^ATP (Kif15-N700 [2]; [3]): no change | change in Vmax (Kif15-N700 [2]; [3]): decrease | mode of inhibition with respect to ATP (Kif15-N700 [2]): not competing with ATP binding | change in KM^MT (Kif15-N700 [2]; MT varied, saturating ATP): increase | dose dependence of block of spindle assembly (KIRC-1 cells): dose-dependent | spindle length (effect in words) (TP53−/− RPE-1 cells): unaffected

CCOC(=O)c1sc(NC(=O)[C@H](C(C)C)n2c(=O)[nH]c3ccccc3c2=O)nc1C [Kif15-IN-1, reference compound]
effect on Kif15-driven MT gliding at a single concentration (Kif15-N700 [1]): abolishes Kif15-driven MT gliding | reversibility of Kif15 inhibition in MT gliding assay (Kif15-N700 [1]): reversible | change in KM^ATP (Kif15-N700 [2]; [3]): increase | mode of inhibition with respect to ATP (Kif15-N700 [2]): competes with ATP binding | effect on spindle-bound levels of Kif15 (Kif15): did not reduce

BRD9876
effect on spindle integrity (RPE-1 cells): does not cause spindle collapse

From paper PMC6681659 (Bioorganic & medicinal chemistry letters, 2018)
